# Screening results (PubChem)
# PPC-1+TRAIL kill: compounds killing PPC-1 cancer cells with TRAIL present, primary screen, TRAIL potentiator project, ATPLite luminescence, uHTS; PPC-1 cells + TRAIL, ATPLite viability luminescence; cell killing (% activity), % at 4 µM or 5 µM; 0.41% of 220,000 active;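 active = cell killing above 50% in the first pass at 4 µM, then a duplicate retest at 5 µM averaging 50% or more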;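 note: plate controls were cells with TRAIL plus DMSO for no effect and medium-only wells lacking cells for full effect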
# TRAIL sens C8: viability loss with TRAIL in NB7+C8 cells, primary screen, TRAIL sensitizer project, cell-based, ATPlite luminescence | inhibition (viability loss, TRAIL sensitization), % at 10 µM | 1% of 360,000 active;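 active = compounds causing at least 50% loss of cell viability in the single-dose screen, relative to plate controls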
# STAT3 act: IL-6 driven STAT3 reporter potentiators, primary screen, U3A cells, luciferase, luminescence, MLSCN library. IL-6 STAT3-luciferase reporter; 100% = signal with IL-6 EC80 alone. activation (% of control), % at 5.6 µM. 0.91% of 190,000 active. AID 871, 2007;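 active = activation above the screen-wide mean of compound activation plus 3 SD, cut at about 130% in these data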;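 note: 0% = background luminescence of wells with medium and substrate only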
#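 system = STAT3-luciferase reporter U3A cells | reagent = IL-6 stimulus at 33 ng/mL final | timing = 1 h compound pre-exposure, 6 h IL-6 stimulation, 37 °C | measured by = luminescence | evaluation = % activation versus median of IL-6-stimulated wells | control set = IL-6-only wells as 100% reference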
# STAT3 blocker: IL-6 driven STAT3 reporter inhibitors, primary screen, U3A cells, luciferase, luminescence, MLSCN library; AID 862, 2007; inhibition, % at 5.5 µM; 0.89% of 190,000 active; IL-6 STAT3-luciferase reporter; host cell line lacks STAT1;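 active = inhibition above the mean inhibition across all screened compounds plus 3 SD, cut at about 44% in these data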;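 note: 0% = DMSO only wells and 100% = 100 µM nifuroxazide control wells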
# STAT1 blocker: STAT1 signaling inhibitors, primary screen, cell-based, HTS, luciferase reporter; inhibition, % at 5.5 µM; 0.35% of 200,000 active; AID 920, 2007; NIH 3T3 STAT1-luciferase reporter, IFN-gamma, luminescence;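 active = inhibition above a set limit, the mean inhibition across all tested compounds plus 3 SD, cut at about 34% in these data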;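 note: 0% = IFN-gamma with DMSO and 100% = IFN-gamma with 300 µM nifuroxazide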
# PPC1 cytotox: cytotoxicity in PPC-1 cells, confirmation, cytotoxicity control for TRAIL apoptosis potentiator project, cell-based, ATP content luminescence | PPC-1 viability, ATPlite luminescence, overnight | shares compounds with PPC-1+TRAIL kill | AID 1447, 2008 | cytotoxicity, % at 5 µM | 50% of 1,200 active;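 active = reconfirmed compounds whose average cytotoxicity reaches 50% or more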;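 note: 0% = DMSO-treated cells and 100% = wells holding medium but no cells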
# * marks the source's active call; other numbers are inactive results; . = no result shown. Most compounds without a hit are left out; they make up all but 1.8% or so of the library.
SMILES,PPC-1+TRAIL kill,TRAIL sens C8,STAT3 act,STAT3 blocker,STAT1 blocker,PPC1 cytotox
O=[N+]([O-])c1cccc(N(CC(O)CN2CCCCC2)S(=O)(=O)c2ccccc2)c1 (stereo not given),.,-8,.,.,.,.
CC(C)CC(=O)Nc1ccnn1C1CCN(C(=O)c2ccc(F)cc2Cl)CC1,.,-30,.,.,.,.
CC1(C)CC(=O)C2=C(C1)OC(N)=C(C#N)C2c1ccccc1OC(=O)N1CCOCC1 (stereo not given),6,2,106,0,-1,19
C=CCOc1cccn2c(N(C)C(=O)c3ccccc3F)c(CC)nc12,.,5,.,.,.,.
Cc1ccc(Nc2nc(Oc3ccc(OCc4ccccc4)nn3)nc(N3CCOCC3)n2)cc1,16,29,99,4,1,13
Nc1cc(Cl)ccc1C(=O)OCC(=O)NC1CCCCCCC1,.,9,.,.,.,.
COc1ccc(/C=N/NC(=O)c2ccc3c(c2)OCCO3)cc1[N+](=O)[O-],16,3,94,4,-10,.
CCOC(=O)C1(C)CCCN(C(=O)c2cccc(C#N)c2)C1 (stereo not given),.,-6,.,.,.,.
CCC(=O)N1Cc2cc(C(=O)Nc3nccs3)nc(-c3cccc(-c4ccccc4OC)c3)c2[C@H]1CCO,.,13,.,.,.,.
CCCCn1c(Nc2ccccc2)nc2ccccc21,-6,-5,104,-8,1,.
CCOc1ccc2[nH]c(S(=O)(=O)CC)nc2c1Cl,7,-6,102,1,-2,22
CCN1C/C(=C\c2cc(OC)c(OC)c(OC)c2)C2=NN(c3ccccc3)C(c3cc(OC)c(OC)c(OC)c3)C2C1 (stereo not given),.,14,.,.,.,.
O=C(Nc1ccc2[nH]ccc2c1)c1ccc(F)cc1,84*,88*,.,.,.,84*
Cn1cnnc1Sc1ccc(C(=O)OCC(=O)NC2CC2)cc1[N+](=O)[O-],14,0,107,-2,2,1
O=C1C=C(NCCN2CCOCC2)C(=O)c2cnccc21,65*,.,28,83*,53*,67*
COc1ccc(NC(=O)C(c2ccc(Cl)cc2)C(C)C)cn1 (stereo not given),.,-1,.,.,.,.
CC1CCc2nc(NC(=O)C3CC3)sc2C1 (stereo not given),22,3,107,-3,-22,.
COc1ccc(/C=C/C(=O)Nc2ccc(OC)nc2)cc1,27,13,90,15,-13,.
CCC(=O)c1cn(CC(=O)Nc2ccc(F)cc2)c2ccccc12,.,20,.,.,.,.
Cc1ccc(C(=O)Nc2ccccc2N2CCOCC2)cc1S(=O)(=O)N1CCOCC1,.,4,.,.,.,.
O=C(O)c1ccccc1Nc1ccccc1,.,7,.,.,.,.
CCOC(=O)CNc1c(-c2ccc(O)cc2)nc2ccc(Cl)cn12,-10,4,105,5,-17,-14
CSc1ccc(S(=O)(=O)NC2CCCCCC2)cc1,0,-9,108,-4,7,1
O=C(N/N=C/C(Cl)=C/c1ccccc1)c1ccc2c(c1)OCO2,.,25,.,.,.,.
O=C(CCl)Nc1cc(SCC(O)CO)cc([N+](=O)[O-])c1 (stereo not given),48,2,20,98*,54*,50*
SMILES,PPC-1+TRAIL kill,TRAIL sens C8,STAT3 act,STAT3 blocker,STAT1 blocker,PPC1 cytotox
O=C(NC1CCCCC1)C(c1ccccc1)N(Cc1ccc2c(c1)OCO2)C(=O)c1cnsn1 (stereo not given),1,15,108,-7,3,8
O=C(NC1CC1)c1ccc(-c2nc3ccccc3s2)s1,93*,91*,14,106*,75*,93*
COC(=O)c1ccccc1NC(=O)Cn1c(=O)oc2ccc(Cl)cc21,7,-3,98,2,1,4
CNC(=O)C[C@H]1C(=O)N(CCc2ccccc2)C[C@@H]1C,.,-13,.,.,.,.
Cc1ccc(C(=O)NCC(=O)N2CCCN(C)CC2)cc1C,.,-10,.,.,.,.
CCCCCCN1C(=O)CC(NC(=O)OCC2c3ccccc3-c3ccccc32)C/C=C\C1C(C)C (stereo not given),.,14,.,.,.,.
Cc1ccc(Cn2ccsc2=NC(=O)CCl)cc1,91*,98*,78,28,34,91*
Cc1ccc2nc(-c3sc4nc(C)ccc4c3N)[nH]c2c1,32,54*,82,23,-19,24
